The subject of one data set is Leishmania donovani. Briefly: Antileishmanial activity against Leishmania donovani Dd8 promastigote forms after 48 hrs by neubauer hemocytometer method. It counts as functional. The settings on record: for IC50: Dd8, 48 h. The procedure, abridged:
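Promastigotes of L. donovani Dd8 strain exposed 48 h to increasing concentrations of test agent; percent viability scored, IC50 derived.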

In data set [1] the test system is THP-1. The data set is described as follows: Cytotoxicity against human PMA-differentaited THP1 cells after 24 hrs by MTT assay. The data set is classed as cell-based. The settings on record: THP-1, 24 h.
A short description of data set [2]: Selectivity index, ratio of IC50 for human PMA-differentaited THP1 cells to IC50 for promastigote form of Leishmania donovani Dd8. It counts as toxicity. To be noted: PMA-differentiated THP1 cells, read-out: Ratio IC50. The procedure, abridged:
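Ratio of IC50 against THP-1 macrophages (normal cells) to IC50 against L. donovani promastigotes.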

Data set [3] has as its system THP-1. The data set is described as follows: Cytotoxicity against human PMA-differentaited THP1 cells assessed as cell viability at 100 uM after 24 hrs by MTT assay. The data set is classed as cell-based. The settings on record: thp-1, 24 h.

As for `O=C(OCc1cn(-c2ccc(F)cc2)nn1)[C@@H]1CCCN1`, the IC50 (as a rule, the concentration needed to halve the response being measured) in the data set on Leishmania donovani was 122 µM; in the data set with THP-1 [1], 309 µM. The selectivity ratio in data set [2] was 2.54.

For the compound `COc1ccc(-n2cc(COC(=O)[C@@H](N)Cc3ccccc3)nn2)cc1`, the IC50 is 144 µM in the data set with Leishmania donovani and 260 µM in the data set on THP-1 [1]. Besides, in data set [2], the selectivity ratio is 1.8.

Consider `N[C@@H](Cc1ccccc1)C(=O)OCc1cn(-c2ccc([N+](=O)[O-])cc2)nn1`, for which the IC50 in the data set on Leishmania donovani turned out to be 171 µM; in the data set with THP-1 [1], 180 µM. For the same compound, the selectivity ratio in data set [2] is 1.05.

As for `Cc1ccc(-n2cc(COC(=O)[C@@H]3CCCN3)nn2)cc1`, the values for the IC50 in the data set on Leishmania donovani and in the data set with THP-1 [1] were 175 µM and 421 µM, respectively. In addition, the selectivity ratio in data set [2] was found to be 2.4.

For the compound `N[C@@H](Cc1c[nH]c2ccccc12)C(=O)OCc1cn(-c2ccccc2)nn1`, the IC50 with Leishmania donovani amounted to 138 µM; in the data set on THP-1 [1] it was 191 µM. Further, the selectivity ratio in data set [2] amounted to 1.39.

Regarding `N[C@@H](Cc1c[nH]c2ccccc12)C(=O)OCc1cn(-c2ccc(Cl)cc2)nn1`, the IC50 in the data set with Leishmania donovani was 129 µM; in the data set on THP-1 [1] it was 317 µM. Moreover, the selectivity ratio in data set [2] came to 2.46.

With `O=C(OCc1cn(-c2ccc(Cl)cc2)nn1)[C@@H]1CCCN1`, the IC50 in the data set with Leishmania donovani worked out at 157 µM; in the data set on THP-1 [1] it was 346 µM. Besides, the selectivity ratio in data set [2] is 2.2.

Regarding `N[C@@H](Cc1ccccc1)C(=O)OCc1cn(-c2ccc(F)cc2)nn1`, the 50% inhibitory concentration (IC50) in the data set on Leishmania donovani came to 133 µM; with THP-1 [1], 196 µM. Besides, the selectivity ratio in data set [2] was found to be 1.48.

As to `N[C@@H](Cc1ccccc1)C(=O)OCc1cn(-c2ccccc2)nn1`, the figures for the IC50 in the data set on Leishmania donovani and in the data set on THP-1 [1] were 163 µM and 504 µM, respectively. The selectivity ratio in data set [2] amounted to 3.09.

In the case of `COc1ccc(-n2cc(COC(=O)[C@@H](N)Cc3c[nH]c4ccccc34)nn2)cc1`, the Activity entry in the data set with Leishmania donovani was “Dose-dependent effect”; with THP-1 [3], “Non-Toxic”. The figures for the IC50 in the data set on Leishmania donovani and in the data set on THP-1 [1] were 94.5 µM and 195 µM, respectively. Moreover, in data set [2], the selectivity ratio amounted to 2.06.

On to `N[C@@H](Cc1c[nH]c2ccccc12)C(=O)OCc1cn(-c2ccc([N+](=O)[O-])cc2)nn1`, for which the concentration for half-maximal inhibition (IC50) turned out to be 119 µM with Leishmania donovani and 174 µM with THP-1 [1]. Further, the selectivity ratio in data set [2] came out at 1.47.

On to `Cc1ccc(-n2cc(COC(=O)[C@@H](N)Cc3c[nH]c4ccccc34)nn2)cc1`, for which the results for the half-inhibitory concentration (IC50) in the data set on Leishmania donovani and in the data set on THP-1 [1] were 99.4 µM and 293 µM, respectively. Besides, in data set [2], the selectivity ratio is 2.95.

As to `O=C(OCc1cn(-c2ccccc2)nn1)[C@@H]1CCCN1`, the Activity entry with Leishmania donovani was “Dose-dependent effect”; in the data set with THP-1 [3], “Non-Toxic”. In addition, the IC50 with Leishmania donovani turned out to be 96.9 µM; with THP-1 [1], 780 µM. Also, in data set [2], the selectivity ratio was 8.05.

Turning to `O=C(OCc1cn(-c2ccc([N+](=O)[O-])cc2)nn1)[C@@H]1CCCN1`, the results for the half-maximal inhibitory concentration (IC50) in the data set on Leishmania donovani and with THP-1 [1] were 189 µM and 344 µM, respectively. Further, the selectivity ratio in data set [2] came out at 1.82.

For the compound `N[C@@H](Cc1ccccc1)C(=O)OCc1cn(-c2ccc(Cl)cc2)nn1`, the figures for the 50% inhibitory concentration (IC50) in the data set with Leishmania donovani and with THP-1 [1] were 132 µM and 389 µM, respectively. The selectivity ratio in data set [2] was found to be 2.94.

Regarding `COc1ccc(-n2cc(COC(=O)[C@@H]3CCCN3)nn2)cc1`, the concentration for half-maximal inhibition (IC50) in the data set with Leishmania donovani stood at 104 µM; in the data set with THP-1 [1], 218 µM. The selectivity ratio in data set [2] worked out at 2.11.

Turning to `N[C@@H](Cc1c[nH]c2ccccc12)C(=O)OCc1cn(-c2ccc(F)cc2)nn1`, the half-inhibitory concentration (IC50) came to 151 µM in the data set with Leishmania donovani and 352 µM in the data set on THP-1 [1]. For the same compound, the selectivity ratio in data set [2] stood at 2.32.

On to `CCCCCCCCCCCCCCCCOP(=O)([O-])OCC[N+](C)(C)C` [MILTEFOSINE], for which the results for the IC50 in the data set on Leishmania donovani and in the data set on THP-1 [1] were 27.1 µM and 54.1 µM, respectively. Moreover, in data set [2], the selectivity ratio was 1.99.

Regarding `Cc1ccc(-n2cc(COC(=O)[C@@H](N)Cc3ccccc3)nn2)cc1`, the Activity result was “Dose-dependent effect” in the data set with Leishmania donovani and “Non-Toxic” with THP-1 [3]. Also, the results for the concentration for half-maximal inhibition (IC50) in the data set with Leishmania donovani and with THP-1 [1] were 88.8 µM and 292 µM, respectively. For the same compound, the selectivity ratio in data set [2] came to 3.28.

For the origin of these results see ChEMBL document CHEMBL4014305, “Anti-leishmanial and cytotoxic activities of amino acid-triazole hybrids: Synthesis, biological evaluation, molecular docking and in silico physico-chemical properties” (Bioorg Med Chem Lett, 2017).
